Measured values from ChEMBL document CHEMBL3352678, “Synthesis and acetylcholinesterase inhibitory activity of Mannich base derivatives flavokawain B” (Bioorg Med Chem Lett, 2014).

Tests used:
Acetylcholinesterase [1] = molecular target: T1, Acetylcholinesterase (Rattus norvegicus, UniProt P37136); assay: Inhibition of Sprague-Dawley rat brain AChE using acetylthiocholin iodide as substrate preincubated for 25 mins by Ellman's/UV-vis spectroscopy analysis
T1 sequence (P37136 whole entry): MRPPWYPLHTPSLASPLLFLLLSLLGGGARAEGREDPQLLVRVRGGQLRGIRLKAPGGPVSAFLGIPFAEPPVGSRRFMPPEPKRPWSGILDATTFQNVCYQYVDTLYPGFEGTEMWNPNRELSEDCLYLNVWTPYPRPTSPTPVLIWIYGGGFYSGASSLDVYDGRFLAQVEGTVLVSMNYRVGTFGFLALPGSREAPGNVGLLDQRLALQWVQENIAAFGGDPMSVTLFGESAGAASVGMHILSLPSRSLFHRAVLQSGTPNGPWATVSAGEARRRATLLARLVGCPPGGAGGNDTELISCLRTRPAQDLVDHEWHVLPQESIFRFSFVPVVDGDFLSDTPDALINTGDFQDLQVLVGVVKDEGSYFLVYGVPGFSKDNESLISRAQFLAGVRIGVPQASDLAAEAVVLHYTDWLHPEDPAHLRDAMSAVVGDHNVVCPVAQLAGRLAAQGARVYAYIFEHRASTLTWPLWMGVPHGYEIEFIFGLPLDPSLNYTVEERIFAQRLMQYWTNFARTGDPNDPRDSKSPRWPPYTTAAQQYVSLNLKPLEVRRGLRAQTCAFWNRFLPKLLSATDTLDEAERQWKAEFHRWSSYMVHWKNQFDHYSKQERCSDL
Method in brief: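 Modified Ellman's method. Inhibition ratio was calculated from absorbance of the AChE-catalysed reaction product. IC50 was taken as the concentration causing 50% loss of enzyme activity.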

[2] = Octanol-buffer partition coefficient, log p of the compound at pH 7.4 for 24 hrs by shake flask method; assay type: physicochemical
Method in brief: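 Partitioning between n-octanol and buffer at pH 7.4 by the classical shake-flask method. Compound in each phase quantified by reverse-phase HPLC. log P calculated from the phase distribution.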

Acetylcholinesterase [3] = molecular target: T1, Acetylcholinesterase; assay: Inhibition of Sprague-Dawley rat brain AChE using acetylthiocholin iodide as substrate by Michaelis-Menten equation
Method in brief: (§1)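 Kinetic analysis: Km and vmax were determined at several inhibitor concentrations. Ki for the free enzyme came from a linear replot of slope against inhibitor concentration. Ki′ for the enzyme–substrate complex came from a linear replot of intercept against inhibitor concentration.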

Acetylcholinesterase [4] = molecular target: T1, Acetylcholinesterase; assay: Inhibition of Sprague-Dawley rat brain AChE by Michaelis-Menten equation; method in brief: as §1

SMILES | IC50 (Acetylcholinesterase [1]) | logD at 24 h [2] | Ki (Acetylcholinesterase [3]) | Ki (Acetylcholinesterase [4])
COc1cc(OC)c(C(=O)/C=C/c2ccccc2)c(O)c1CN(C)C | 18.8 µM | 1.61 | – | –
CCN(CC)Cc1c(OC)cc(OC)c(C(=O)/C=C/c2ccccc2)c1O | 15.1 µM | 1.69 | – | –
CCCN(CCC)Cc1c(OC)cc(OC)c(C(=O)/C=C/c2ccccc2)c1O | 54.8 µM | 1.77 | – | –
COc1cc(OC)c(C(=O)/C=C/c2ccccc2)c(O)c1CN1CCCC1 | 16.1 µM | 1.74 | – | –
COc1cc(OC)c(C(=O)/C=C/c2ccccc2)c(O)c1CN1CCCCC1 | 4.15 µM | 1.75 | 4.58 µM | 2.75 µM
COc1cc(OC)c(C(=O)/C=C/c2ccccc2)c(O)c1CN1CCOCC1 | 265 µM | 1.63 | – | –
COc1cc(OC)c(C(=O)/C=C/c2ccccc2)c(O)c1CN1CCN(C)CC1 | 12.4 µM | 1.58 | – | –
